From ChEMBL document CHEMBL3758117, “Discovery of indeno[1,2-b]quinoxaline derivatives as potential anticancer agents” (Eur J Med Chem, 2016) come the findings set out here.

SMILES strings stand for the structures. pIC50: −log10 of the molar value. Activity calls are given as the source filed them. The calls are words filed in the database; no cut-off is given here.

Data set [1] in a line: Cell cycle arrest in human HuH7 cells assessed as accumulation at G2/M phase at 1 uM for 24 hrs by propidium iodide staining based flow cytometry (reference value: 25.2 +/- 3.5%). The conditions noted are these: Huh-7. The format is functional. On the technique in general: A flow cytometer gives signals particle by particle.
In data set [2] the test system is Huh-7. The data set can be described thus: Selectivity index, ratio of IC50 for human MRC5 cells to IC50 for human HuH7 cells. Format: functional.
Data set [3] can be described thus: Cell cycle arrest in human HuH7 cells assessed as accumulation at G2/M phase at 10 uM for 24 hrs by propidium iodide staining based flow cytometry (reference value: 25.2 +/- 3.5%). The format is functional. The conditions noted are these: Huh-7.
Data set [4] is described as follows: Cell cycle arrest in human HuH7 cells assessed as accumulation at subG1 phase at 1 uM for 24 hrs by propidium iodide staining based flow cytometry (reference value: 1.3 +/- 0.7%). The format is functional. The conditions noted are these: Huh-7.
Data set [5] can be described thus: Induction of apoptosis in human HuH7 cells assessed as upregulation of activated caspase 3 at 1 to 10 uM after 24 hrs by Western blot analysis. The format is functional, cell-based. The conditions noted are these: Huh-7. In outline: (§1)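 Huh-7 cells were treated with DMSO or compound at 1, 5 and 10 μM for 24 h. Cells were lysed in NP-40 buffer with protease and phosphatase inhibitors, and protein was measured by Bradford. Lysate protein was resolved by SDS-PAGE and transferred to PVDF. Membranes were blocked in 5% milk, probed with primary antibodies for 2 h and secondary antibodies for 30 min, and detected by ECL, with β-actin as loading control.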

Another data set has as its system MRC5. The data set can be described thus: Selectivity index, ratio of IC50 for human MRC5 cells to IC50 for human MDA-MB-231 cells. Format: functional.
For data set [6], the target named is Proto-oncogene tyrosine-protein kinase Src (Homo sapiens) (UniProt P12931). The data set can be described thus: Inhibition of Src phosphorylation in human HuH7 cells at 1 to 10 uM after 24 hrs by immunoblot analysis. Format: cell-based. The conditions noted are these: Huh-7. The gist of the method: as §1
Sequence of Proto-oncogene tyrosine-protein kinase Src (Homo sapiens) (P12931 2-536 limits assumed): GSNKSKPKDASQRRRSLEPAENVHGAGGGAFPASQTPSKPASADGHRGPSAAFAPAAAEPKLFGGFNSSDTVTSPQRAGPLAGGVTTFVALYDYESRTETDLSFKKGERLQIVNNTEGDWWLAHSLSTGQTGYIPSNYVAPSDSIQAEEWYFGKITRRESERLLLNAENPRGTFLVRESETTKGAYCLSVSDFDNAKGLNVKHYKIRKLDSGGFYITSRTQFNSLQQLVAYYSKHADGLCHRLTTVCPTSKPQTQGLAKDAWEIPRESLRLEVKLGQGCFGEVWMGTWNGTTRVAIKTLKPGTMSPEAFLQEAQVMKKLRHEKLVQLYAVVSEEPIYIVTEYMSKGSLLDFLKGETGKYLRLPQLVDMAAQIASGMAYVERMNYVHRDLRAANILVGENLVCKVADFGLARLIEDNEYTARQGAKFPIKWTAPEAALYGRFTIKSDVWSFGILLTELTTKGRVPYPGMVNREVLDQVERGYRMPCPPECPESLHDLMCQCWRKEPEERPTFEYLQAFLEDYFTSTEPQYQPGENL
Data set [7] in a line: Induction of apoptosis in human HuH7 cells assessed as upregulation of Bax expression at 1 to 10 uM after 24 hrs by Western blot analysis. The format is functional, cell-based. The conditions noted are these: Huh-7. The gist of the method:
as §1
A general note: A western blot detects proteins with antibodies after separation by electrophoresis.

Data set [8] in a line: Cell cycle arrest in human HuH7 cells assessed as accumulation at S phase at 10 uM for 24 hrs by propidium iodide staining based flow cytometry (reference value: 11.4 +/- 2.4%). The format is functional. The conditions noted are these: Huh-7.
A short description of data set [9]: Induction of apoptosis in human HuH7 cells assessed as upregulation of Bad expression at 1 to 10 uM after 24 hrs by Western blot analysis. The conditions noted are these: Huh-7. The format is functional, cell-based.
The test system of a further data set is Escherichia coli. The data set can be described thus: Binding affinity to Escherichia coli negative supercoiled pBR322 DNA at 10 uM after 12 hrs by ethidium bromide staining based agarose gel electrophoresis. In outline:
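Negatively supercoiled pBR322 (400 ng) in TE buffer pH 8.0 was incubated with compound at 10 μM for 12 h at room temperature. Loading buffer with sarkosyl was added. Samples were run on 1% agarose at 6 V/cm for 2.5 h in TAE pH 8.5, stained with ethidium bromide and photographed under UV.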

A short description of data set [10]: Cell cycle arrest in human HuH7 cells assessed as accumulation at S phase at 1 uM for 24 hrs by propidium iodide staining based flow cytometry (reference value: 11.4 +/- 2.4%). The format is functional. The note with it: Huh-7.
Data set [11] is described as follows: Effect on total protein expression of Akt in human HuH7 cells at 1 to 10 uM after 24 hrs by immunoblot analysis. Format: cell-based. The note with it: huh-7, 24 h. In outline:
as §1

A short description of data set [12]: Antiproliferative activity against human H1299 cells after 72 hrs by XTT assay. The format is functional, cell-based. The conditions noted are these: NCI-H1299, 72 h. The gist of the method:
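Cells kept as monolayers in DMEM with 10% FBS, penicillin, streptomycin and amphotericin at 37°C, 5% CO2. Seeded at 5 x 10³ cells/well and exposed to compound for 72 h in medium with 10% FBS. XTT plus electron-coupling reagent added, 4 h at 37°C, absorbance read at 492 nm. Percent of control growth uses mean absorbance (n = 3). The 50% value is taken from the linear portion of the curve.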
In general terms: Tetrazolium dyes change colour on reduction, which living cells bring about.

Data set [13] has as its system Huh-7. The data set can be described thus: Induction of apoptosis in human HuH7 cells assessed as downregulation of Bcl-2 expression at 1 to 10 uM after 24 hrs by Western blot analysis. Format: functional, cell-based. The gist of the method: as §1
The test system of data set [14] is Huh-7. The data set can be described thus: Induction of apoptosis in human HuH7 cells assessed as cell shrinkage at 5 uM after 24 hrs by light microscopy. The format is functional, cell-based.
For data set [15], the target named is T1, DNA topoisomerase 1 (Homo sapiens) (UniProt P11387).
T1 sequence (whole entry): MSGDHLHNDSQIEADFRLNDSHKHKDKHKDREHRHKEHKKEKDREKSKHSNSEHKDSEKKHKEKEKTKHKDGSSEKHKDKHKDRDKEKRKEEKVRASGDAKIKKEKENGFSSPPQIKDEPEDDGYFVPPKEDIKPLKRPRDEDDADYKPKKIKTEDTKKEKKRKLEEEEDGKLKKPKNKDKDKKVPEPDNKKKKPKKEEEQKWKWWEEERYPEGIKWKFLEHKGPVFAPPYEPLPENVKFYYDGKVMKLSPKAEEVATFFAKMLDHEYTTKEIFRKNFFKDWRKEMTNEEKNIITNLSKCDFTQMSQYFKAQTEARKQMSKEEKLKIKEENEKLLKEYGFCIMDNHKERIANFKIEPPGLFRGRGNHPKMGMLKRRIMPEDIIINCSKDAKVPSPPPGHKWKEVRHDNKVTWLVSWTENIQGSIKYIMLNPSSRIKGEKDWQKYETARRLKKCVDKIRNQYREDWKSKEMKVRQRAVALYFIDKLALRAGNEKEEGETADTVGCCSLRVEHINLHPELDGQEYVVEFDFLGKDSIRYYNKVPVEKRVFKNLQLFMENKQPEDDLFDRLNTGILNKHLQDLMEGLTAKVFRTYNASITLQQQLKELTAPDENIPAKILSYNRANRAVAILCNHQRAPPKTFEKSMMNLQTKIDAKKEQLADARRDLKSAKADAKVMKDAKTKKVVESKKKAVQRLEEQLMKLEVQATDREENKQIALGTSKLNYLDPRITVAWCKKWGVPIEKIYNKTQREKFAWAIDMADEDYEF
The data set can be described thus: Inhibition of human DNA topoisomerase 1-mediated relaxation of supercoiled pBR322 DNA at 100 uM after 30 mins by ethidium bromide staining based agarose gel electrophoresis. In outline: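 Human topo I or topo II (2 units) was reacted with 0.2 μg supercoiled pBR322 in 20 μl Tris-HCl pH 7.5 containing KCl, DTT, EDTA, MgCl2 and BSA, with DMSO held at 0.5%, for 30 min at 37°C. The reaction was stopped with SDS. Samples were run on 1% agarose in Tris-acetate/EDTA at 1.5 V/cm for 2-3 h and stained with ethidium bromide. Relaxation was quantified by densitometry of the supercoiled band area.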

Data set [16] can be described thus: Cell cycle arrest in human HuH7 cells assessed as accumulation at sub G1 phase at 5 uM for 24 hrs by propidium iodide staining based flow cytometry (reference value: 1.3 +/- 0.7%). The conditions noted are these: Huh-7. Format: functional.
The nature of data set [17]: Selectivity index, ratio of IC50 for human MRC5 cells to IC50 for human H1299 cells. Format: functional.

What is called pIC50 is the negative decadic logarithm of the IC50, by convention in mol/L. Lower therefore signals a large IC50. Take `CN(C)CCCNC(=O)c1cccc2nc3c(nc12)-c1ccccc1/C3=N\OCCCN(C)C.Cl`: the Activity in [1] was 19.3%; in data set [3] it was 7.8%; in [4], 3.8%; in data set [5], “Dose-dependent effect”; in [7], “Dose-dependent effect”; in data set [8] it was 38.4%. For the same molecule, the Activity entry is “Dose-dependent effect” in data set [9]; 21.6% in data set [10]; “Non-toxic” in data set [11]; “Dose-dependent effect” with Huh-7 [13]; 11.5% in [16]. The “Ratio IC50” value with Huh-7 [2] stood at 49.23; in the data set with MRC5 it was 36.22; in data set [17], 5.45. Moreover, in [6], the inhibition entry is “Active”. Moreover, the result in the data set with Escherichia coli and with Huh-7 [14] was Active. In data set [12], this molecule gave a pIC50 of 5.24. Moreover, the “topoisomerase 1 inhibition (active/inactive)” value in data set [15] is “Active”.
